According to ChEMBL document CHEMBL1147081, “Structure of the deacetylase LpxC bound to the antibiotic CHIR-090: Time-dependent inhibition and specificity in ligand binding” (Proc Natl Acad Sci U S A, 2007):

Assays:
[1] = target: T1, UDP-3-O-acyl-N-acetylglucosamine deacetylase (Escherichia coli K-12, UniProt P0A725); test: Inhibition of Escherichia coli LpxC
T1 sequence (P0A725 whole entry): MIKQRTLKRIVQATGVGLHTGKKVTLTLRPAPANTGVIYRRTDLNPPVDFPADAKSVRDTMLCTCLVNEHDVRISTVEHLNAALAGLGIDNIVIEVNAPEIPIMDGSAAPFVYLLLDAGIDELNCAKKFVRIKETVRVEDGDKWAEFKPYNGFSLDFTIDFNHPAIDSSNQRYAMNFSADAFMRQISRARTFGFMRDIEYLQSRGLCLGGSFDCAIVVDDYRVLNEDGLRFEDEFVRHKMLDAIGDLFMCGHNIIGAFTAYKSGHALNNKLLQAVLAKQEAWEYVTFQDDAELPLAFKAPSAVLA

[2] = target: UDP-3-O-acyl-N-acetylglucosamine deacetylase (Escherichia coli K-12, UniProt P0A725, G210S/Q202W); test: Inhibition of Escherichia coli LpxC Q202W/G210S mutant
Chain of UDP-3-O-acyl-N-acetylglucosamine deacetylase (Escherichia coli K-12, UniProt P0A725, G210S/Q202W) (P0A725 whole entry Q202W/G210S): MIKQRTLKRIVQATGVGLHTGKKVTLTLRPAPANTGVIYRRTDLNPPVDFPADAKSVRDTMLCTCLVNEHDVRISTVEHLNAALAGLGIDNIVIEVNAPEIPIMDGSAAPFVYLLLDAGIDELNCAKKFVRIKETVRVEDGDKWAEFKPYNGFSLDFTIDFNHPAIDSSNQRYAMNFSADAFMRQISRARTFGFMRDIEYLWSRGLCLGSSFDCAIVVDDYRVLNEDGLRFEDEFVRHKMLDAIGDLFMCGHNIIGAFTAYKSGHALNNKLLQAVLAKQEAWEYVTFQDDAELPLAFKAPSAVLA

[3] = target: UDP-3-O-acyl-N-acetylglucosamine deacetylase (Rhizobium leguminosarum bv. trifolii (strain WSM1325), UniProt C6ARS9, S214G/W206Q); test: Inhibition of Rhizobium leguminosarum LpxC W206Q/S214G mutant
Chain of UDP-3-O-acyl-N-acetylglucosamine deacetylase (Rhizobium leguminosarum bv. trifolii (strain WSM1325), UniProt C6ARS9, S214G/W206Q) (C6ARS9 as listed by the source W206Q/S214G): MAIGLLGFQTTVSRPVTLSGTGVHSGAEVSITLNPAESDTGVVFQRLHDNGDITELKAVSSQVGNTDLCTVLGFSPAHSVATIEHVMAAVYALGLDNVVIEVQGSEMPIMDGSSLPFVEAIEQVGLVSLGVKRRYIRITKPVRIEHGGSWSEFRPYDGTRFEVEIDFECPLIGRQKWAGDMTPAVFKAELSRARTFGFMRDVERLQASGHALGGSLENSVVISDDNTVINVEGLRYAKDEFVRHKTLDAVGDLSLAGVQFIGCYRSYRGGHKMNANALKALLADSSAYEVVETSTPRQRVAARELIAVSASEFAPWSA
In short: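 Assays used 5 μM UDP-3-O-(R-3-hydroxymyristoyl)-N-acetylglucosamine substrate and varied inhibitor at constant 10% DMSO. An IC50 curve was fit to fractional activity (vi/vo), and Ki was derived with the Cheng–Prusoff relationship.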

[4] = Inhibition of Rhizobium leguminosarum LpxC

Structure (SMILES)	Ki [1] [nM]	Ki [2] [nM]	Ki [3] [nM]	Ki [4] [nM]
CCCc1cc(C2=N[C@@H](C(=O)NO)CO2)cc(OC)c1OC	53	340	110000	380000
O=C(NO)[C@@H](Cc1ccc2ccccc2c1)NS(=O)(=O)c1ccc2ccccc2c1	69	86	700	5800
